Series [1] in a line: Apparent volume of distribution in rat at 2 mg/kg, iv. It is filed as ADME, organism-based. Details: dose 2 mg/kg, route intravenous; call rule not given here. The following applies: in vivo, read-out: Vz.
Series [2] can be described thus: Cmax in rat at 2 mg/kg, iv. The series is classed as ADME, organism-based. Details: dose 2 mg/kg, route intravenous. Conditions: in vivo.
Series [3] is described as follows: AUCall in rat at 2 mg/kg, iv. The series is classed as ADME, organism-based. Details: dose 2 mg/kg, route intravenous. The following applies: plasma.
Series [4] can be described thus: Cmax in dog at 10 mg/kg, po. Conditions: in vivo. Details: dose 10 mg/kg, route oral. The series is classed as ADME, organism-based, Canis lupus familiaris. The method, boiled down: (§1)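 Dogs dosed orally at 10 mg/kg; plasma pharmacokinetic parameters determined.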
A short description of series [5]: AUCall in dog at 2 mg/kg, iv. It is filed as ADME, organism-based, Canis lupus familiaris. Details: dose 2 mg/kg, route intravenous. The following applies: plasma.
Series [6] relates to Rattus norvegicus. The series is described as follows: Drug metabolism in rat assessed as sulfoxide metabolite formation at 2 mg/kg, iv. The series is classed as ADME, organism-based. Details: dose 2 mg/kg, route intravenous. Conditions: in vivo. The method, boiled down: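 Rats dosed i.v. at 2 mg/kg and plasma monitored in vivo for the sulfoxide metabolite. AUCall was also measured after 20 mg/kg oral dosing.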

Series [7] in a line: Oral bioavailability in dog at 10 mg/kg. The series is classed as ADME, organism-based, Canis lupus familiaris. The following applies: in vivo. The method, boiled down:
as §1

The nature of series [8]: AUCall in rat at 20 mg/kg, po. It is filed as ADME, organism-based. Details: dose 20 mg/kg, route oral. The following applies: plasma.
A short description of series [9]: Solubility of the compound. The series is classed as physicochemical.
Series [10] can be described thus: Cmax in rat at 20 mg/kg, po. Conditions: in vivo. It is filed as ADME, organism-based. Details: dose 20 mg/kg, route oral.
A short description of series [11]: Tmax in dog at 10 mg/kg, po. It is filed as ADME, organism-based, Canis lupus familiaris. Details: dose 10 mg/kg, route oral. The following applies: in vivo. The procedure, abridged: as §1
Series [12] relates to Rattus norvegicus. The series is described as follows: AUCall in rat assessed as sulfoxide metabolite level at 20 mg/kg, po. The series is classed as ADME, organism-based, Plasma. Details: dose 20 mg/kg, route oral. The following applies: in vivo. The procedure, abridged: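 Rats given the parent sulfide compound orally at 20 mg/kg, with plasma monitored for its in vivo sulfoxide metabolite; exposure to that metabolite is reported as AUCall. A separate i.v. dose of 2 mg/kg in rats was also monitored for this metabolite.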

Series [13] in a line: AUCall in dog at 10 mg/kg, po. Details: dose 10 mg/kg, route oral. The following applies: plasma. It is filed as ADME, organism-based, Canis lupus familiaris.
The nature of series [14]: Cmax in dog at 2 mg/kg, iv. It is filed as ADME, organism-based, Canis lupus familiaris. Details: dose 2 mg/kg, route intravenous. The following applies: in vivo.
A short description of series [15]: Apparent volume of distribution in dog at 2 mg/kg, iv. Details: dose 2 mg/kg, route intravenous. Conditions: in vivo, read-out: Vz. The series is classed as ADME, organism-based, Canis lupus familiaris.
A short description of series [16]: Tmax in rat at 20 mg/kg, po. It is filed as ADME, organism-based. Conditions: in vivo. Details: dose 20 mg/kg, route oral.
A short description of series [17]: Oral bioavailability in rat at 20 mg/kg. Conditions: in vivo. It is filed as ADME, organism-based.

A value given as a limit tells only on which side of the number the result lay.

`COc1cc(OC)nc(NCCCn2c3c(c4cc(S(C)(=O)=O)ccc42)CCCC3)n1`: the Vd in series [1] amounted to 3.51 L/kg. For the same molecule, the Cmax (usually the highest concentration seen after dosing) in series [2] stood at 1080 ng/mL. The AUC (as a rule, the area under the concentration-time curve, a measure of exposure) in series [3] is 902 ng·h/mL.

Turning to `Cc1noc(-c2ccc3c(c2)c2c(n3CCCSc3cc(F)cc(F)c3)CCCC2)n1`, the Cmax in series [4] was determined as 625 ng/mL; in [10] it was 955 ng/mL; in series [14] it was 3880 ng/mL; in [2], 2990 ng/mL. The AUC in series [5] was found to be 1750 ng·h/mL; in series [8], 4230 ng·h/mL; in the series with Rattus norvegicus [12], 143 ng·h/mL; in [13], 2010 ng·h/mL; in series [3], 1180 ng·h/mL. For the same molecule, in the series on Rattus norvegicus [6], the Drug metabolism entry was “Not Active”. Further, the Vd in series [1] is 3.64 L/kg; in series [15], 1.8 L/kg. The bioavailability – broadly, the share of a dose that reaches the circulation, judged against a reference dose that is usually intravenous – in series [7] was determined as 34%. Moreover, the solubility (commonly the dissolved amount per volume that the medium holds) in series [9] is > 1000 µg/mL. Also, the results for the Tmax in series [11] and in series [16] were 2 h and 2.33 h, respectively.

`CCc1cc(CC)nc(OCCCn2c3c(c4cc(-c5nc(C)no5)ccc42)CCCC3)n1`: the Vd in series [1] was found to be 18.9 L/kg. Also, the Cmax in series [2] came out at 1050 ng/mL. This molecule also had an AUC in series [3] of 497 ng·h/mL.

Regarding `Cc1noc(-c2ccc3c(c2)c2c(n3CCCS(=O)(=O)N(C)C)CCCC2)n1`, in series [1], the Vd worked out at 3.96 L/kg. In series [2], the Cmax was 1240 ng/mL. This molecule also came in with an AUC in series [3] of 520 ng·h/mL.

In the case of `Cc1noc(-c2ccc3c(c2)c2c(n3CCCOc3cc(F)cc(F)c3)CCCC2)n1`, in series [1], the Vd was 22.1 L/kg. The molecule also came in with a Cmax in series [2] of 821 ng/mL. The molecule further returned an AUC in series [3] of 404 ng·h/mL.

In the case of `Cc1noc(-c2ccc3c(c2)c2c(n3CC(F)COc3cc(F)cc(F)c3)CCCC2)n1` (stereo not drawn), the Vd in series [1] stood at 5.52 L/kg. Besides, the AUC in series [8] was 3140 ng·h/mL; in [3], 691 ng·h/mL. This molecule also returned a bioavailability in series [17] of 38%. Further, the Cmax in [10] is 747 ng/mL; in series [2], 1710 ng/mL. Besides, the Tmax (commonly the time at which the peak concentration occurs) in series [16] stood at 2.67 h.

For the molecule `COC(=O)c1ccc2c(c1)c1c(n2CCCNc2nc(OC)cc(OC)n2)CCCC1`, the Vd in [1] was 11.3 L/kg. In addition, in series [2], the concentration peaked (Cmax) at 182 ng/mL. In series [3], this molecule showed an AUC of 521 ng·h/mL.
